Shown is part of a subset that was picked to be rich in hits.
H69AR growth 86K = growth inhibitors of human H69AR lung tumor cells; H69AR lung tumor viability, ATP luminescence, 72 h; hits give low values; viability, % at 10 µM; actives 6% (n = 85,000); AID 598;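 active = viability at or below 40%; inactive = viability above 40%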;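 also: multidrug resistant small cell line overexpressing MRP-1 efflux transporter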
bCat KO growth = beta-catenin-lacking colon tumor cell growth suppression; HCT116 beta-catenin knockout viability, CellTiter-Glo, 60 h; hits give low values; viability, % at 10 µM; actives 1.5% (n = 140,000);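 active = viability at or under a set limit, the compound median less 4 SD, cut at about 6% in these data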
HUVEC prolif 384 = blocks proliferation of human endothelial cells; HUVEC proliferation, CellTiter-Glo luminescence, 72 h; hits give low values; viability, % at 10 µM (by protocol); actives 1.1% (n = 86,000);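 active = viability at or below 30%; inactive = viability above 30%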
HCT116 PTEN-null = suppresses growth of cells with PTEN deletion | viability, % at 10 µM | HCT116 PTEN-null viability, CellTiter-Glo, 60 h; hits give low values | AID 827 | actives 1.2% (n = 140,000);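 active = viability at or below a set limit, 4 SD under the median of all tested compounds, cut at about 3.7% in these data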;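 also: PTEN knockout HCT116 line with beta catenin targeted HCT116 as companion control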
Lung fibro prol = blocks proliferation of human lung fibroblasts | viability, % at 10 µM | LL 47 human lung fibroblast viability, ATP luminescence; hits give low values | actives 1.1% (n = 85,000);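 active = viability at or below 50% in the single dose screen; inactive = viability above 50%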;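 also: compound exposure lasted 72 h before the ATP readout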
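Signal: luminescent ATP detection, CellTiter-Glo; assay system: LL 47 human lung fibroblasts; input: 1,150 cells/well; incubation: overnight cell rest, 72 h compound treatment at 37 °C; measure: % viability versus median cells-only luminescence; medium: IMEM growth medium with 15% fetal bovine serum; dosing: compound addition at 0.1% DMSO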
Numbers stand for hits; n = inactive; x = no result given.

SMILES	H69AR growth 86K	bCat KO growth	HUVEC prolif 384	HCT116 PTEN-null	Lung fibro prol
CC(C)COc1cccc(C(=O)Nc2ccc(S(=O)(=O)N3CCOCC3)cc2)c1	22	n	n	n	n
CCCCNc1nc(N(C)c2ccccc2)nc(-n2ccnc2)n1	33.5	n	n	n	n
CCOC(=O)C(C)(C)NS(=O)(=O)c1ccc(Cl)c([N+](=O)[O-])c1	x	n	x	n	x
CCc1ccc(C(=O)CSc2n[nH]c(-c3ccncc3)n2)cc1	n	n	n	n	n
Cc1ccccc1-n1nnnc1Sc1nnnn1-c1ccccc1	2.7	2.0	28	1.3	21
O=C(COC(=O)C12CC3CC(CC(C3)C1)C2)Nc1ccc([N+](=O)[O-])cc1Cl	x	n	x	n	x
CCOC(=O)c1c(C)c(C(=O)Nc2ccc3c(c2)OCCO3)c(C)n1CC	20	n	n	n	n
CCCN(CCC)C(=O)CCSCCC(=O)N(CCC)CCC	x	n	x	n	x
COc1cccc(C2C(C(=O)Nc3ccccc3)=C(C)N=c3s/c(=C/c4ccc(OCC(=O)O)cc4)c(=O)n32)c1 (stereo not drawn)	x	n	x	n	x
C#CCN1C(=O)S/C(=C/C=C/c2ccc(N(C)C)cc2)C1=O	x	n	x	n	x
CCCSc1nnc(Sc2nnnn2-c2ccccc2)s1	5.4	n	7.6	n	n
CC(C)c1ccc2c(c1)C1(NN=C(c3ccccc3)S1)C(=O)N2 (stereo not drawn)	18	4.5	3.4	n	43
CCCCC(=O)Nc1ccccc1C(=O)N1CCOCC1	n	n	n	n	n
COc1ccc(C)cc1NC(=O)CC(O)(C(F)(F)F)C(F)(F)F	n	n	n	n	n
CN1Cc2cccc3c2C(Cc2ccccc2S3)C1 (stereo not drawn)	x	n	x	n	x
CC(=O)N1C(O)CC(C)N1c1ccccc1 (stereo not drawn)	x	n	x	n	x
Cc1ccc2oc(=O)c3cnn(CC(=O)Nc4ccccc4N4CCN(C)CC4)c3c2c1	n	n	2.1	n	47
CCC(=O)N1N=C(c2c(-c3ccccc3)c3cc(Cl)ccc3[nH]c2=O)CC1c1ccco1 (stereo not drawn)	x	n	x	n	x
COc1ccc(-c2nnn(CC(=O)N(Cc3ccccc3Cl)C(C(=O)NCC3CCCO3)c3ccco3)n2)cc1OC (stereo not drawn)	x	n	x	n	x
Cc1ccc(C2NC(=O)c3ccccc3N2)s1 (stereo not drawn)	32	n	n	n	n
Cc1cc([N+](=O)[O-])ccc1NC(=S)NC(=O)Cc1ccccc1	n	n	n	n	n
c1ccc2c(c1)OCCOCCOCCOCCOCCOc1ccccc1OCCOCCOCCO2	x	n	x	n	x
O=C(/C=C/NNC(=O)c1ccccc1)c1ccc(Br)cc1	34	n	n	n	n
Clc1ccc(/C=N/Nc2nc(Cl)nc3ccccc23)cc1	x	n	x	n	x
CN(C(=O)COc1ccccc1C(=O)NCCOc1ccccc1)c1ccccc1	x	3.5	x	3.5	x
SMILES	H69AR growth 86K	bCat KO growth	HUVEC prolif 384	HCT116 PTEN-null	Lung fibro prol
COC(=O)c1ccc(Cl)c(NC(=O)CN(c2ccccc2)S(=O)(=O)c2ccc(OC)cc2)c1	x	n	x	n	x
CCCCNc1cc(C)nc(NCc2ccccc2)n1	9.9	1.3	4.4	1.5	n
CC(=O)N(C(C)=O)S(=O)(=O)c1ccc(N=NN2CCCCC2)cc1	x	n	x	n	x
Cc1nc2ccc(S(=O)(=O)NC(C(=O)Nc3nccs3)C(C)C)cc2s1 (stereo not drawn)	n	n	n	n	n
CC(C)c1ccccc1NC(=O)CCc1nc2ccccc2s1	x	n	x	n	x
COc1cc2c(cc1OC)C(c1ccc3c(c1)OCO3)C1=C(CC(C)(C)CC1=O)N2 (stereo not drawn)	n	n	n	n	n
Cc1ccc(-c2nnc3n2N=C(c2ccc(Br)cc2)CS3)cc1	6.1	n	n	n	n
CC(C)CNC(=S)NC(=O)c1ccc(Cl)cc1Cl	x	n	x	n	x
CCOc1cc(C(=O)Nc2cc(C)ccn2)cc(OCC)c1OCC	n	n	n	n	n
O=C(/C=C/NNC(=O)c1cccc(Br)c1)c1cccc(Br)c1	n	n	n	n	n
COC(=O)[C@@]1(Cc2ccc(F)cc2)[C@H]2c3cc(C(=O)N4CCCC4)n(CCc4ccccn4)c3C[C@H]2CN1C(=O)c1ccccc1	x	n	x	n	x
CSc1cccc(NS(=O)(=O)c2ccc3c(c2)oc(=O)n3C)c1	n	n	n	n	n
CCOc1cccc2cc(-c3csc(NC(=O)CCC(=O)N4CCN(C)CC4)n3)c(=O)oc12	33	x	n	x	n
O=C(NCc1ccc2c(c1)OCO2)C1CC(c2ccc(Cl)cc2)=NO1 (stereo not drawn)	n	n	n	n	n
CC(C)CCn1c(N)c(S(=O)(=O)c2cccs2)c2nc3ccccc3nc21	40	n	n	n	n
CCCCN1CCc2[nH]c(=S)[nH]c(=O)c2C1	x	n	x	n	x
Cc1ccc(Cl)cc1NC(=O)Cn1cccc1	n	n	n	n	n
c1ccc(/N=C2\N=C(Nc3ccccn3)c3ccccc32)nc1	1.0	x	2.4	x	n
O=S(=O)(c1ccc2c(c1)nc(COc1ccc(Cl)cc1)n2CC1CCCO1)N1CCOCC1 (stereo not drawn)	5.8	n	n	n	5.7
CC1CCN(Cc2nnnn2-c2cccc([N+](=O)[O-])c2)CC1	x	n	x	n	x
Brc1ccc(C=Nc2ccc3c(c2)OCCOCCOCCO3)s1	x	n	x	n	x
Cc1cc(C)c(COCc2cc(/C=N/O)c(C)cc2C)cc1/C=N/O	18.2	n	n	n	n
COc1cc(C(=O)Nc2ccccc2-c2nnn(CC(N)=O)n2)cc(OC)c1OC	x	n	x	n	x
COc1ccc(OC)c(-c2cc(C(=O)N3CCN(c4ncccn4)CC3)c3ccccc3n2)c1	30	n	n	n	n
Cc1cc2ncn(/N=C/c3cc(Br)ccc3O)c2cc1C	31	n	n	n	n
SMILES	H69AR growth 86K	bCat KO growth	HUVEC prolif 384	HCT116 PTEN-null	Lung fibro prol
NC(=O)C1CCN(c2nc(C3CC3)nc3c2nnn3Cc2ccccc2Cl)CC1	31	n	n	n	n
[O-][N+]1=c2ccc(Nc3ccccc3)cc2=NC12CCCCC2	1.2	1.6	4.6	1.1	13
CCOC(=O)c1cc(-c2ccccc2)sc1NC(=O)C(C)OC(=O)c1cccnc1Cl (stereo not drawn)	x	n	x	n	x
O=C(CCN1CCC(c2ccccc2)C1)c1cccs1 (stereo not drawn)	x	n	x	2.8	x
O=C(O)c1cccc2cccnc12	n	n	n	n	n
O=C(CN1CCN(S(=O)(=O)c2ccc(Cl)cc2)CC1)Nc1ccc2c(c1)OCCO2	n	n	n	n	n
CCOC(=O)N1CCN(S(=O)(=O)c2ccc(C(=O)NNc3nc4c(C)cccc4s3)cc2)CC1	x	n	x	n	x
Cc1cc(C(=O)N2CCN(c3ccccc3)CC2)c(C)o1	n	n	n	n	n
Cc1cc(C(=O)OCC(=O)NCc2ccco2)c(C)n1-c1ccc(F)cc1	21	n	n	n	n
c1ccc(-c2nnc3sc(-c4csc5c4CCCC5)nn23)cc1	30.7	n	n	n	n
Cc1cccc(Oc2sc(C(=O)c3ccccc3)c(N)c2C#N)c1	x	n	x	n	x
FC(F)(F)c1nnc2ccc(N3CCOCC3)nn12	n	n	n	n	n
CCOc1ccc2nc(NC(=O)CN3CCC(n4nnc5cc(C(F)(F)F)ccc54)CC3)sc2c1	37.8	n	n	n	n
COC(=O)[C@@H](NC(=O)Nc1cccc(OC)c1)C(C)C	n	n	n	n	n

Assay outcomes as filed in PubChem BioAssay.
